ChEMBL document CHEMBL2057141, “Imidazolopiperazines: lead optimization of the second-generation antimalarial agents” (J Med Chem, 2012)
Each block holds one compound with its values, some of them ahead of it.

Tests used:
Plasmodium falciparum [1] = test: Antimalarial activity against Plasmodium falciparum 3D7 after 72 hrs by SYBR green fluorescence assay; type: functional, organism-based; settings: 3D7, 72 h
Method in brief: (§1)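 P. falciparum grown in O+ erythrocytes, screened in medium without human serum plus 0.5% Albumax II. Twelve-point half-log dilutions up to 10 μM final. 0.3% parasitemia, 2.5% hematocrit; 72 h at 37 °C under low-oxygen gas. Lysis buffer with SYBR Green added, 24 h at 25 °C, fluorescence read at 485/530 nm.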

Plasmodium falciparum [2] = test: Antimalarial activity against Plasmodium falciparum W2 after 72 hrs by SYBR green fluorescence assay; type: functional, organism-based; settings: W2, 72 h; method in brief: as §1
[3] = Metabolic stability in mouse liver microsomes assessed as hepatic extraction ratio by LC/MS/MS analysis; type: ADME, Microsome
Method in brief: (§2)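 Liver microsomes (human, mouse, rat). Compound depletion followed by LC/MS/MS. Loss of parent used to derive in vitro half-life and hepatic extraction ratio.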

[4] = Metabolic stability in mouse liver microsomes assessed as hepatic extraction ratio by LC/MS/MS analysis in presence of CYP; type: ADME, Microsome; method in brief: as §2
[5] = Metabolic stability in rat liver microsomes assessed as hepatic extraction ratio by LC/MS/MS analysis in presence of CYP; type: ADME, Microsome; method in brief: as §2
[6] = Metabolic stability in human liver microsomes assessed as hepatic extraction ratio by LC/MS/MS analysis in presence of CYP; type: ADME, Microsome; method in brief: as §2
[7] = Permeability of the compound by PAMPA; type: ADME
Method in brief: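 PAMPA in 96-well filter plates. Permeated compound quantified by UV absorbance at 260–290 nm. Reported as percentage absorbed.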

[8] = Apparent permeability across apical to basolateral side in human Caco2 cells by LC/MS analysis; type: ADME, cell-based; settings: Caco-2
Method in brief: (§3)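 Caco-2 monolayers in 96-well format. Compound measured in apical and basolateral chambers by LC/MS, giving Papp in the A–B and B–A directions. Values reported in cm/s × 10⁶.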

[9] = Apparent permeability across basolateral to apical side in human Caco2 cells by LC/MS analysis; type: ADME, cell-based; settings: Caco-2; method in brief: as §3
Plasmodium berghei [10] = test: Antimalarial activity against Plasmodium berghei ANKA expressing GFP infected in NMRI mouse assessed as reduction of parasite level in blood at 30 mg/kg, po administered 24 hrs post infection measured after 72 hrs post infection by flow cytometry; type: functional; parameters: scale not given: the % may be the effect or the level left
Method in brief: (§4)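 Female NMRI mice (20–22 g, n=3) are infected i.v. with 2×10^7 P. berghei GFP ANKA-infected erythrocytes. Oral compound in 75% PEG300/25% D5W is given at 10 mL/kg, once at 24 h or daily at 24/48/72 h post-infection. Parasitemia is read by flow cytometry at 72 h (single dose) or 96 h (triple dose). Activity is % reduction of mean parasitemia versus untreated controls.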

Plasmodium berghei [11] = test: Antimalarial activity against Plasmodium berghei ANKA expressing GFP infected in NMRI mouse assessed as reduction of parasite level in blood at 100 mg/kg, po administered 24 hrs post infection measured after 72 hrs post infection by flow cytometry; type: functional; parameters: scale not given: the % may be the effect or the level left; method in brief: as §4
Plasmodium berghei [12] = test: Antimalarial activity against Plasmodium berghei ANKA expressing GFP infected in NMRI mouse assessed as reduction of parasite level in blood at 30 mg/kg, po administered 24 hrs post infection qd for 3 days measured after 96 hrs post infection by flow cytometry; type: functional; parameters: scale not given: the % may be the effect or the level left; method in brief: as §4
Plasmodium berghei [13] = test: Antimalarial activity against Plasmodium berghei ANKA expressing GFP infected in NMRI mouse assessed as increase of mouse survival at 30 mg/kg, po administered 24 hrs post infection (reference value: 6 to 7 days); type: functional
Plasmodium berghei [14] = test: Antimalarial activity against Plasmodium berghei ANKA expressing GFP infected in NMRI mouse assessed as increase of mouse survival at 100 mg/kg, po administered 24 hrs post infection (reference value: 6 to 7 days); type: functional
Plasmodium berghei [15] = test: Antimalarial activity against Plasmodium berghei ANKA expressing GFP infected in NMRI mouse assessed as increase of mouse survival at 30 mg/kg, po administered 24 hrs post infection qd for 3 days (reference value: 6 to 7 days); type: functional
[16] = target: Voltage-gated inwardly rectifying potassium channel KCNH2 (Homo sapiens, UniProt Q12809); test: Inhibition of human ERG channel expressed in CHO cells by patch clamp assay; type: cell-based
Chain of Voltage-gated inwardly rectifying potassium channel KCNH2 (Q12809 whole entry): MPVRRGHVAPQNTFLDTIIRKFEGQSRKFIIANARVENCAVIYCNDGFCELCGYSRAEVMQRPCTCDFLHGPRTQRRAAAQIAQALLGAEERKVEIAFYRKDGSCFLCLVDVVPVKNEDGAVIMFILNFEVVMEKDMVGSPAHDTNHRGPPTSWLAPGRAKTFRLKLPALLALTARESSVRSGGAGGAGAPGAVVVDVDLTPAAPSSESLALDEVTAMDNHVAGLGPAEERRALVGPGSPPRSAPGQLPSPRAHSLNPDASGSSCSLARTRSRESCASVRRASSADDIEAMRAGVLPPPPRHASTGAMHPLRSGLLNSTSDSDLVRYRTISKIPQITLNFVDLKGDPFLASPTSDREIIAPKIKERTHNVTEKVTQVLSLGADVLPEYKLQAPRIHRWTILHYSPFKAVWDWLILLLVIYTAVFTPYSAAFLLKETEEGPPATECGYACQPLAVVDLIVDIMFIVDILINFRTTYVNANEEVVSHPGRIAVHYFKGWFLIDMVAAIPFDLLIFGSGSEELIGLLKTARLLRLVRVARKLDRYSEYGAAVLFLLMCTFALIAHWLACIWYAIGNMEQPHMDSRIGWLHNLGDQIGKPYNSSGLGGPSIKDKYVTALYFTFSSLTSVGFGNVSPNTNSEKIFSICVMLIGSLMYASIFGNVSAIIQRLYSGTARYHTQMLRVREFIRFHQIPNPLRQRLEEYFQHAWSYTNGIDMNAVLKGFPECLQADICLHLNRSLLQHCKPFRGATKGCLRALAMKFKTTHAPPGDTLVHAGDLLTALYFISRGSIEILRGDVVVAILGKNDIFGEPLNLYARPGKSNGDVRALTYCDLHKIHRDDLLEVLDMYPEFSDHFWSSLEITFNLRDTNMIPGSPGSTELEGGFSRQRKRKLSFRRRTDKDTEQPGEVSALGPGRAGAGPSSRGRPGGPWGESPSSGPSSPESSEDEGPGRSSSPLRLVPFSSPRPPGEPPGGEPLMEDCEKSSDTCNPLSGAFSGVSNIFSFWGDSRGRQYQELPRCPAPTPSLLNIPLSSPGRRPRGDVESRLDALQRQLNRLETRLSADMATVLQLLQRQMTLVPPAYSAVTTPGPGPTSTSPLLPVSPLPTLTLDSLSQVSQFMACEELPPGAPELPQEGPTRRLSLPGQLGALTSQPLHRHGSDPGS

[17] = Volume of distribution in Balb/c mouse at 5 mg/kg, iv; type: ADME, organism-based; parameters: dose 5 mg/kg, route intravenous; settings: in vivo
Method in brief: (§5)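 Male Balb/c mice (n = 3 per group). Compound as a 2.5 mg/mL solution in PEG300/D5W 3:1, filtered. Given by lateral tail vein at 5 mg/kg (2 mL/kg) or orally at 20 mg/kg (8 mL/kg). Six serial 50 μL retro-orbital blood samples to 24 h, heparinized plasma. Plasma extracted with acetonitrile:methanol 3:1 with internal standard, LC-MS/MS. Noncompartmental analysis; F = AUCpo×dose_iv/AUCiv×dose_po.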

[18] = Clearance in Balb/c mouse plasma at 5 mg/kg, iv; type: ADME, organism-based; parameters: dose 5 mg/kg, route intravenous; method in brief: as §5
[19] = Half life in Balb/c mouse at 5 mg/kg, iv; type: ADME, organism-based; parameters: dose 5 mg/kg, route intravenous; settings: in vivo; method in brief: as §5
Mus musculus [20] = test: AUC (0 to 24 hrs) in Balb/c mouse at 5 mg/kg, iv; type: ADME, organism-based, Plasma; parameters: time < 24 hr, dose 5 mg/kg, route intravenous; settings: in vivo; method in brief: as §5
[21] = Cmax in Balb/c mouse at 20 mg/kg, po; type: ADME, organism-based; parameters: dose 20 mg/kg, route oral; settings: in vivo; method in brief: as §5
[22] = Tmax in Balb/c mouse at 20 mg/kg, po; type: ADME, organism-based; parameters: dose 20 mg/kg, route oral; settings: in vivo; method in brief: as §5
[23] = Half life in Balb/c mouse at 20 mg/kg, po; type: ADME, organism-based; parameters: dose 20 mg/kg, route oral; settings: in vivo; method in brief: as §5
Mus musculus [24] = test: AUC (0 to 24 hrs) in Balb/c mouse at 20 mg/kg, po; type: ADME, organism-based, Plasma; parameters: time < 24 hr, dose 20 mg/kg, route oral; settings: in vivo; method in brief: as §5
Mus musculus [25] = test: Oral bioavailability in Balb/c mouse at 20 mg/kg; type: ADME, organism-based; settings: in vivo; method in brief: as §5
[26] = AUC (0 to 5 hrs) in Wistar rat at 10 mg/kg, po; type: ADME, organism-based; parameters: dose 10 mg/kg, route oral; settings: plasma
[27] = Cmax in Wistar rat at 10 mg/kg, po; type: ADME, organism-based; parameters: dose 10 mg/kg, route oral; settings: Wistar, in vivo
Method in brief: (§6)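 Rat snapshot PK: two Wistar rats dosed orally at 10 mg/kg, formulated at 2.5 mg/mL in 75% PEG300/25% D5W. Blood (100 μL) taken at 0.5, 1, 3 and 5 h post dose. Plasma pooled by sampling time, then analysed by LC-MS/MS.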

Rattus norvegicus = test: Dose normalized AUC (0 to 5 hrs) in Wistar rat at 10 mg/kg, po; type: ADME, organism-based; parameters: dose 10 mg/kg, route oral; settings: in vivo; method in brief: as §6

EC50 (Plasmodium falciparum [1]): 8 nM
EC50 (Plasmodium falciparum [2]): 6 nM
Compound: Cc1ccc(Nc2c(-c3ccc(F)cc3)nc3n2CCN(C(=O)CN)C3(C)C)cc1

EC50 (Plasmodium falciparum [1]): 343 nM
EC50 (Plasmodium falciparum [2]): 470 nM
Compound: CC(C)[C@H]1c2nc(-c3ccc(F)cc3)c(Nc3ccc(F)c(Cl)c3)n2CCN1C(=O)CN

EC50 (Plasmodium falciparum [1]): 161 nM
EC50 (Plasmodium falciparum [2]): 178 nM
hepatic extraction ratio [3]: 0.8
hepatic extraction ratio [4]: 0.87
hepatic extraction ratio [5]: 0.96
hepatic extraction ratio [6]: 0.79
permeability [7]: 99.5%
Papp A→B [8]: 8.2 ×10⁻⁶ cm/s
Papp B→A [9]: 2.36 ×10⁻⁶ cm/s
Compound: Cc1ccc(Nc2c(-c3ccc(F)cc3)nc3n2CCNC3)cc1

EC50 (Plasmodium falciparum [1]): 168 nM
EC50 (Plasmodium falciparum [2]): 202 nM
Compound: CC(C)[C@@H]1c2nc(-c3ccc(F)cc3)c(Nc3ccc(F)c(Cl)c3)n2CCN1C(=O)CN

Compound: CCN(CC)CCCC(C)Nc1ccnc2cc(Cl)ccc12 (stereo not given) [CHLOROQUINE]
Activity (Plasmodium berghei [10]): 99.5%
Activity (Plasmodium berghei [11]): 99.6%
Activity (Plasmodium berghei [12]): 99.8%
Survival (Plasmodium berghei [13]): 9 days
Survival (Plasmodium berghei [14]): 12.5 days
Survival (Plasmodium berghei [15]): 13.6 days

Compound: CC1(C)c2nc(-c3ccc(F)cc3)c(Nc3ccc(F)c(F)c3)n2CCN1C(=O)CN
EC50 (Plasmodium falciparum [1]): 4 nM
EC50 (Plasmodium falciparum [2]): 5 nM
hepatic extraction ratio [4]: 0.46
hepatic extraction ratio [5]: 0.69
hepatic extraction ratio [6]: 0.53
IC50 [16]: > 30000 nM
permeability [7]: 51.5%
Papp A→B [8]: 0.61 ×10⁻⁶ cm/s
Papp B→A [9]: 1.3 ×10⁻⁶ cm/s
Vd [17]: 7.5 L/kg
clearance [18]: 27.5 mL/min/kg
half-life [19]: 5.5 h
AUC (Mus musculus [20]): 7.062 µM·h
Cmax [21]: 1720 nM
Tmax [22]: 3 h
half-life [23]: 5.21 h
AUC (Mus musculus [24]): 21.058 µM·h
F (Mus musculus [25]): 75%
Activity (Plasmodium berghei [10]): 99%
Activity (Plasmodium berghei [11]): 99.1%
Activity (Plasmodium berghei [12]): 99.7%
Survival (Plasmodium berghei [13]): 15 days
Survival (Plasmodium berghei [14]): 16.7 days
Survival (Plasmodium berghei [15]): 17 days
AUC(0-t) at 4 h [26]: 0.367 µM·h
Cmax [27]: 96.7 nM
AUC/dose (Rattus norvegicus): 0.95 min.ug/ml/(mg/kg)

EC50 (Plasmodium falciparum [1]): 10 nM
EC50 (Plasmodium falciparum [2]): 9 nM
permeability [7]: 99.5%
Papp A→B [8]: 1.2 ×10⁻⁶ cm/s
Papp B→A [9]: 0.97 ×10⁻⁶ cm/s
Compound: CC(C)(N)C(=O)N1CCn2c(nc(-c3ccc(F)cc3)c2Nc2ccc(F)cc2)C1(C)C

EC50 (Plasmodium falciparum [1]): 31 nM
EC50 (Plasmodium falciparum [2]): 29 nM
Compound: C[C@@H]1c2nc(-c3ccc(F)cc3)c(Nc3ccc(F)c(Cl)c3)n2CCN1C(=O)CN

EC50 (Plasmodium falciparum [1]): 82 nM
EC50 (Plasmodium falciparum [2]): 111 nM
Compound: CC1(C)Cn2c(nc(-c3ccc(F)cc3)c2Nc2ccc(F)cc2)CN1C(=O)CN

EC50 (Plasmodium falciparum [1]): 1080 nM
EC50 (Plasmodium falciparum [2]): 1170 nM
hepatic extraction ratio [3]: 0.7
hepatic extraction ratio [4]: 0.66
hepatic extraction ratio [5]: 0.95
hepatic extraction ratio [6]: 0.44
permeability [7]: 80.9%
Papp A→B [8]: 15 ×10⁻⁶ cm/s
Papp B→A [9]: 14.4 ×10⁻⁶ cm/s
Compound: Cc1ccc(Nc2c(-c3ccc(F)cc3)nc3n2CC(=O)NC3)cc1

EC50 (Plasmodium falciparum [1]): 29 nM
EC50 (Plasmodium falciparum [2]): 24 nM
Compound: C[C@H]1c2nc(-c3ccc(F)cc3)c(Nc3ccc(F)c(Cl)c3)n2CCN1C(=O)CN

EC50 (Plasmodium falciparum [1]): 13 nM
EC50 (Plasmodium falciparum [2]): 7 nM
Compound: CC(C)(N)C(=O)N1CCn2c(nc(-c3ccc(F)cc3)c2Nc2ccc(F)c(F)c2)C1(C)C
